Results gathered from unrelated publications.
Compare with care: the assays were run in different laboratories. Converted amounts (≈) assume the structure as drawn.

| Structure (SMILES) | target or system | test | setting | endpoint | result |
| --- | --- | --- | --- | --- | --- |
| O=C(C[C@@H](C(F)F)n1ccc(F)n1)N1CCC(O)(Cn2cnc3c(cnn3-c3ccc(F)cc3)c2=O)CC1 | CAPAN-1 | cell growth or viability, SRB | 27.43 nM, 5 days | viability | 66.3% |
| C#CCOC(=O)ON=C1C=CC(=C(C#N)c2ccccc2)C=C1 | Candidozyma auris | microbial growth, broth dilution | 48 h | MIC | 16 µg/mL (≈ 52.6 µM) |
| NCC(=O)Nc1ccccc1/N=c1\cc(-c2ccc3c(c2)OCCO3)oc2cc(F)ccc12 | MCF7 | cell growth or viability, CCK-8 | 1 µM | inhibition | -2.78% |
| C=CC(=O)ON=C1C=CC(=C(C#N)c2ccccc2)C=C1 | Candidozyma auris | microbial killing, broth dilution | 48 h | MFC | 16 µg/mL (≈ 57.9 µM) |
| CCCCCCCCCCCC1NCCc2cc(O)c(O)cc21 (centres unmarked) |  | DPPH scavenging, absorbance | 30 min, dark | IC50 | 27.9 µM |
| Cc1n[nH]c2ccc3nc(-c4ccc(C(=O)NCCN(C)C)cc4)c4c(c3c12)CCCC4 | NOMO-1 | cell growth or viability | 72 h | GI50 | 1.05 µM |
| O=C1O[C@H]([C@@H](O)CO)C(O)=C1O |  | DPPH scavenging |  | IC50 | 88.4 µM |
| CN(C)CCNC(=O)c1ccc(-c2nc3ccc4[nH]ncc4c3c3c2CCCCC3)cc1 | NOMO-1 | cell growth or viability | 72 h | GI50 | 2.27 µM |
| CCOC(=O)C1=C(CCl)NC(=O)NC1c1ccc(C(C)C)cc1 (centres unmarked) |  | DPPH scavenging |  | IC50 | 243 µM |
| COc1ccc(C2NCCc3cc(O)c(O)cc32)cc1O (centres unmarked) |  | DPPH scavenging, absorbance | 30 min, dark | IC50 | 18.7 µM |
| C#CCON=C1C=CC(=C(C#N)c2ccccc2)C=C1 | Candidozyma auris | microbial growth, broth dilution | 48 h | MIC | 32 µg/mL (≈ 123 µM) |
| Cc1n[nH]c2ccc3nc(-c4ccc(C(=O)NCCN(C)C)cc4F)c4c(c3c12)CCCC4 | NOMO-1 | cell growth or viability | 72 h | GI50 | 0.292 µM |
| C[C@H](N)C(=O)Nc1ccccc1/N=c1\cc(-c2ccc3c(c2)OCCO3)oc2c([N+](=O)[O-])cccc12 | MCF7 | cell growth or viability, CCK-8 | 1 µM | inhibition | 6.59% |
| CCOC(=O)C1=C(CCl)NC(=O)NC1c1ccc(OC)cc1 (centres unmarked) |  | DPPH scavenging |  | IC50 | 150 µM |
| CN(C)CCNC(=O)c1ccc(-c2nc3ccc4[nH]ncc4c3c3c2CCCC3)c(F)c1 | NOMO-1 | cell growth or viability | 72 h | GI50 | 3.08 µM |
| CCOC(=O)C1=C(CSC2=NCCS2)NC(=O)NC1c1ccc(F)cc1 (centres unmarked) |  | DPPH scavenging |  | IC50 | 157 µM |
| CC(=O)ON=C1C=CC(=C(C#N)c2ccccc2)C=C1 | Candidozyma auris | microbial growth, broth dilution | 48 h | MIC | 16 µg/mL (≈ 60.5 µM) |
| Oc1cc2c(cc1O)C(CCc1ccccc1)NCC2 (centres unmarked) |  | DPPH scavenging, absorbance | 30 min, dark | IC50 | 18 µM |
| C[C@H](N)C(=O)Nc1ccccc1/N=c1\cc(-c2ccc3c(c2)OCCO3)oc2c(N)cccc12 | MCF7 | cell growth or viability, CCK-8 | 1 µM | inhibition | 7.27% |
| CCOC(=O)C1=C(CCl)NC(=O)NC1c1ccc(F)cc1F (centres unmarked) |  | DPPH scavenging |  | IC50 | 117 µM |
| N#CC(=C1C=CC(=NOC(=O)OCc2ccccc2)C=C1)c1ccccc1 | Candidozyma auris | microbial killing, broth dilution | 48 h | MFC | 128 µg/mL (≈ 359 µM) |
| CCOC(=O)C1=C(CSC2=NCCS2)NC(=O)NC1c1cccc(C)c1 (centres unmarked) |  | DPPH scavenging |  | IC50 | 224 µM |
| Oc1cc2c(cc1O)C(Cc1ccccc1)NCC2 (centres unmarked) |  | DPPH scavenging, absorbance | 30 min, dark | IC50 | 19.7 µM |
| CCOC(=O)C1=C(CSC2=NCCS2)NC(=O)NC1c1cccc(F)c1 (centres unmarked) |  | DPPH scavenging |  | IC50 | 201 µM |
| CN(C)CCNC(=O)c1ccc(-c2nc3ccc4[nH]ncc4c3c3c2CCCCC3)c(F)c1 | NOMO-1 | cell growth or viability | 72 h | GI50 | 1.33 µM |
| CCCCCCCCCC1NCCc2cc(O)c(O)cc21 (centres unmarked) |  | DPPH scavenging, absorbance | 30 min, dark | IC50 | 62 µM |
